From paper PMC10807744 (Journal of agricultural and food chemistry, 2023)

Experiments:
[1] = tested on: mAb-19F2; assay: ic-ELISA; assay type: binding, BALB/c mice; conditions: mAb-19F2, relative to buprofezin = 100%
[2] = tested on: mAb-19F2; assay: colloidal gold immunochromatographic assay; assay type: binding, BALB/c mice
In short: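 Colloidal gold strips were striped with […]. Tea was soaked 30 min in 50 mL boiling water, adjusted to pH 6-7, and 100 µL applied. Spikes were 2.5, 5 and 10 mg/kg. LOD was read by eye as test-line disappearance, and LOQ as IC20.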

Structure (SMILES) | Cross-reactivity [1] | other results
CN/C(=N/CC1CCOC1)N[N+](=O)[O-] (centres unmarked) [Dinotefuran] | <0.18% | 
CC(C)N1C(=O)N(c2ccccc2)CS/C1=N\C(C)(C)C [Buprofezin] | 100% | limit of quantitation (LOQ, IC20) ([2]; GICA, abstract): 16.8 ng/mL; IC50 of the test strip ([2]; T/C values, buprofezin standard in 0.01 M PBS): 231.20 ng/mL; detection limit (LOD) ([2]; complete disappearance of test line visible to the naked eye): 500 ng/mL
CCOC(=O)NCCOc1ccc(Oc2ccccc2)cc1 [Fenoxycarb] | <0.18% | 
CN/C(=N\[N+](=O)[O-])NCc1cnc(Cl)s1 [Clothianidin] | <0.18% | 
O=C(NC(=O)c1c(F)cccc1F)Nc1ccc(Cl)cc1 [Diflubenzuron] | <0.18% | 
C/C(=N\C#N)N(C)Cc1ccc(Cl)nc1 [Acetamiprid] | <0.18% | 
CCN(Cc1ccc(Cl)nc1)/C(=C/[N+](=O)[O-])NC [Nitenpyram] | <0.18% | 
Cc1cc(C)cc(C(=O)N(NC(=O)c2ccc3c(c2C)CCCO3)C(C)(C)C)c1 [Chromafenozide] | <0.18% | 
CN1COCN(Cc2cnc(Cl)s2)/C1=N\[N+](=O)[O-] [Thiamethoxam] | <0.18% | 
N#CCNC(=O)c1cnccc1C(F)(F)F [Flonicamid] | <0.18% | 
N#CN=C1SCCN1Cc1ccc(Cl)nc1 [(E)-Thiacloprid] | <0.18% | 
CCc1ccc(C(=O)NN(C(=O)c2cc(C)cc(C)c2)C(C)(C)C)cc1 [Tebufenozide] | <0.18% | 
O=C(NC(=O)c1c(F)cccc1F)Nc1cc(Cl)c(Oc2ncc(C(F)(F)F)cc2Cl)c(Cl)c1 [Chlorfluazuron] | <0.18% | 
O=C1C=C(N(Cc2ccc(Cl)nc2)CC(F)F)CO1 [Flupyradifurone] | <0.18% | 
CCCC/C=N/N(Cc1ccc(Cl)nc1)/C(N)=N/[N+](=O)[O-] [Guadipyr] | <0.18% | 
O=C(NC(=O)c1ccccc1Cl)Nc1ccc(OC(F)(F)F)cc1 [Triflumuron] | <0.18% | 
CC(COc1ccc(Oc2ccccc2)cc1)Oc1ccccn1 (centres unmarked) [Pyriproxyfen] | <0.18% | 
O=C(NC(=O)c1ccccc1Cl)Nc1ccc(Cl)cc1 [Chlorbenzuron] | <0.18% | 
CCCOC1CC(C)C([N+](=O)[O-])=C2N(Cc3ccc(Cl)nc3)CCN21 (centres unmarked) [Paichongding(IPP)] | <0.18% | 
CC(C)(C)N(NC(=O)c1ccccc1)C(=O)c1ccccc1 [1,2-dibenzoyl-1-(t-butyl)hydrazine] | <0.18% | 
O=C(NC(=O)c1c(F)cccc1F)Nc1cc(Cl)c(OC(F)(F)C(F)C(F)(F)F)cc1Cl (centres unmarked) [Lufenuron] | <0.18% | 
O=C(NC(=O)c1c(F)cccc1F)Nc1cc(Cl)c(OC(F)(F)C(F)F)c(Cl)c1 [Hexaflumuron] | <0.18% | 
FC(F)(F)c1ccc(OCCCOc2c(Cl)cc(OCC=C(Cl)Cl)cc2Cl)nc1 [Pyrldalyl] | <0.18% | 
Nc1nc(N)nc(NC2CC2)n1 [Cyromazine] | <0.18% | 
O=[N+]([O-])/N=C1\NCCN1Cc1cnc(Cl)s1 [Imidaclothiz] | <0.18% | 
CC(c1ccc(C(F)(F)F)nc1)S(C)(=O)=NC#N (centres unmarked) [Sulfoxaflor] | <0.18% | 
